Shown are actives, neighbours in structure and some others; about 4.7% of the full set was active somewhere.
aSyn 5UTR inh: 5' untranslated region of α-synuclein, MLPCN primary screen; inhibition, % (tested at 7.5 µM); alpha-synuclein 5'UTR reporter, inhibitor activity; 300,000 compounds, 0.82% hits; in the data active means inhibition above about 60%;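 further: H4 neuroglioblastoma cells stably carrying SNCA 5'UTR luciferase fusion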
Mdm2-MdmX inh: human Mdm2/MdmX binding inhibition | O15151+Q00987 | SaOS-2 split-luciferase Mdm2/MdmX complementation, luminescence | inhibition, % at 8 µM | 330,000 compounds, 3% hits;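 active means inhibition of at least 50% at 8 µM in the primary screen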
Target sequence (O15151 whole entry, looked up): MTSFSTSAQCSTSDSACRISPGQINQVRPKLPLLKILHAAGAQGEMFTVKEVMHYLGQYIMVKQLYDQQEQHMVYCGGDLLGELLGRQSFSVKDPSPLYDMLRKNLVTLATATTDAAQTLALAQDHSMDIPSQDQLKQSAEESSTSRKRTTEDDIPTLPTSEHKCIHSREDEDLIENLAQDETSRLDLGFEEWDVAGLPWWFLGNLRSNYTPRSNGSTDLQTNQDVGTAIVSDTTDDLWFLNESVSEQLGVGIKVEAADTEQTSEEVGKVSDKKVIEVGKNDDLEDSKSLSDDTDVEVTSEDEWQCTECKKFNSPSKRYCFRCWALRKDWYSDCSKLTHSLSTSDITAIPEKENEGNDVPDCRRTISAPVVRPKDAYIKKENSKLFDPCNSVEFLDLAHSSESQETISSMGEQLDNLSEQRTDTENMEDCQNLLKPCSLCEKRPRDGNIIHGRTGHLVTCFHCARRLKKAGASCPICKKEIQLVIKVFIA
Target sequence (Q00987 whole entry, looked up): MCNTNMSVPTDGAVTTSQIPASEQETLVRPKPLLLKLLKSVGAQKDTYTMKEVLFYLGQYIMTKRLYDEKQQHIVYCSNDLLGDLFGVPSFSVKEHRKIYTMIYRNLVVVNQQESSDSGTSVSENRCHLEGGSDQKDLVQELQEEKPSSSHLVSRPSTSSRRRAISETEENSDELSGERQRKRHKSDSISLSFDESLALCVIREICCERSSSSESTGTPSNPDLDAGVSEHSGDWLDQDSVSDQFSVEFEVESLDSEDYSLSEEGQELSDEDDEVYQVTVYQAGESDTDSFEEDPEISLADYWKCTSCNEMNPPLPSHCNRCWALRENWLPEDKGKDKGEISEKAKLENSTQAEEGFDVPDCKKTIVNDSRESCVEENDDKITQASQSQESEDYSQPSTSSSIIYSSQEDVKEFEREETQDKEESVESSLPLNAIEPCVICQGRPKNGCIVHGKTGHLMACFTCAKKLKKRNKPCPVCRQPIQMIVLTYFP
IMP-1 inh: blocks Pseudomonas aeruginosa IMP-1 metallo-beta-lactamase | purified IMP-1, nitrocefin hydrolysis, epi-absorbance fluorescence | inhibition, % at 5.6 µM | 290,000 compounds, 0.45% hits;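 active means inhibition above the mean plus 3 SD of all compounds in the same screening run, cut at about 4.5% in these data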
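System: Purified recombinant IMP-1 metallo-beta-lactamase enzyme | Measured by: Fluorescence quenching readout, ex 480/em 530 nm | Replication: Singlicate | Incubation: 15 min preincubation plus 25 min reaction at 25 °C | Evaluation: Percent inhibition from optical density relative to buffer-blank wells | Benchmarks: DMSO with and without IMP-1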
Jurkat NFkB inh: lowers PMA/ionomycin-induced NF-kB signal in Jurkat cells. 330,000 compounds, 0.53% hits. PMA/ionomycin-induced NF-kB luciferase reporter, luminescence. inhibition, % at 4 µM; in the data active means inhibition above about 50%
697 NFkB inh: lowers PMA/ionomycin-induced NF-kB signal in 697 B cells; inhibition, % at 4 µM; AID 435022; 697 B-cell NF-kB luciferase reporter, 16 h; 330,000 compounds, 0.33% hits; in the data active means inhibition above about 35%
VIM-2 inhibitor: blocks Pseudomonas aeruginosa VIM-2 metallo-beta-lactamase. AID 1527. inhibition, % at 5.6 µM. purified VIM-2, nitrocefin hydrolysis, epi-absorbance fluorescence. 290,000 compounds, 0.89% hits;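 active means inhibition above the mean of all tested compounds plus 3 SD, cutoff set per screening run, cut at about 7.5% in these data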;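 further: red hydrolysis product quenches plate fluorescence so inhibitors raise well fluorescence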
Of the large screens only hits and unclear results are named; the others gave an inactive call; ! = not confirmed by another sample.

CN1CCN(C(=O)c2cc3c(=O)n4ccccc4nc3s2)CC1	VIM-2 inhibitor 7.9
COc1ccc(Cn2c(-c3ccc(OC)cc3)n[nH]c2=S)cc1	VIM-2 inhibitor 11
CSc1nc(NCCCO)c2c3c(sc2n1)CN(C)CC3	VIM-2 inhibitor 9.4
CCOC(=O)C(=CNc1ccc(NC2=NCC(C)(C)S2)cc1)C(=O)OCC	VIM-2 inhibitor 10
CS(=O)(=O)c1nc(-c2ccc(F)cc2)cc(C(F)(F)F)n1	none (no result: Mdm2-MdmX inh, Jurkat NFkB inh, 697 NFkB inh)
O=C(CC1C[C@H](C(=O)N2CCOCC2)[C@@]2(CCC3CCCC3)c3[nH]c4ccccc4c3CCN2C1=O)NCCN1CCOCC1 (stereo partly specified)	none (no result: aSyn 5UTR inh, IMP-1 inh, VIM-2 inhibitor)
O=C(Nc1ccccc1N1CCN(C(=O)c2ccccc2)CC1)c1ccc(Br)o1	IMP-1 inh 5.9
COc1ccc(Br)cc1/C=N/N1C(=O)CSC1=S	IMP-1 inh 17
CCCC1=Nc2cc(C(=O)NCCN3CCOCC3)ccc2Sc2ccccc21	none
COc1cccc(N=c2oc3c(C)ncc(CO)c3cc2C(=O)Nc2ccccc2OC)c1	none (no result: Mdm2-MdmX inh, Jurkat NFkB inh, 697 NFkB inh)
CCOC(=O)c1ccccc1N/C=C/C(=O)c1cccs1	none
O=C(Cc1cc(=O)oc2cc(O)ccc12)NC(Cc1ccc(Cl)cc1)C(=O)O (stereo unspecified)	none
Cc1cccc(Nc2nc(C)cc(C)n2)c1	none
CCOC(=O)C1=C(N)OC2=C(C(=O)CCC2)C1c1ccc2c(c1)OCO2 (stereo unspecified)	none (no result: IMP-1 inh, VIM-2 inhibitor)
C=CCSc1nc2c(cnn2-c2ccccc2)c(=O)n1N	aSyn 5UTR inh 74
Cc1cc(C(=O)N/N=C/c2ccc([N+](=O)[O-])s2)n[nH]1	aSyn 5UTR inh 79
CN(C(=O)COC(=O)c1ccc(Br)c([N+](=O)[O-])c1)c1c(N)n(Cc2ccccc2)c(=O)[nH]c1=O	none (no result: IMP-1 inh, VIM-2 inhibitor)
COc1ccc(C(=O)N2C(=O)c3ccc(N)cc3C2=O)cc1	IMP-1 inh 7.7
CCn1c(=O)c2sccc2n2c(CCCC(=O)N3CCN(c4ccccn4)CC3)nnc12	VIM-2 inhibitor 8.8
CSc1nc(Oc2ccccc2)c2sccc2n1	none
CCOc1ccc(CNCCN2CCCC2)cc1	none
CCC(C)[C@@H](N)C(=O)N/N=C/c1ccc2ncccc2c1 (stereo partly specified)	VIM-2 inhibitor 7.8
C=CCN(C(=O)CCc1ccccc1OC)c1nc(-c2ccc(S(C)(=O)=O)cc2)cs1	aSyn 5UTR inh 71, IMP-1 inh 4.6
C=CCN(C(=O)c1cccc(S(=O)(=O)N2CCN(C)CC2)c1)c1nc(-c2ccccc2)cs1	none
O=c1nc2c(O)cccn2c2c1c(=O)[nH]c1ccccc12	IMP-1 inh 8.3 (no result: Mdm2-MdmX inh, Jurkat NFkB inh, 697 NFkB inh)
O=C(NCCCO)/C(=C/c1ccc(-c2cccc([N+](=O)[O-])c2)o1)NC(=O)c1ccccc1	none
O=C(OCCN1CCOCC1)c1cccnc1	IMP-1 inh 8.4!
COc1ccc(C(CCN(Cc2ccc(OC)c(OC)c2)C(C)=O)c2ccccc2)cc1 (stereo unspecified)	none
COC(=O)C1=C(Nc2ccccc2NC(=O)c2ccccc2C(=O)O)CSC1	none
Oc1ccc(NC(=S)N=Nc2c(O)[nH]c3ccccc23)cc1	none
Cc1ccccc1CN1CCN(Cc2cc3ccccc3o2)CC1CCO (stereo unspecified)	none
COc1cc(CNCc2ccccn2)ccc1OCc1ccc(Cl)c(Cl)c1	VIM-2 inhibitor 10
CCn1c(=O)c2cc(C(=O)NCCN3CCOCC3)sc2c2ccccc21	none
Cc1nn(C)c(C)c1/C=C(/C(=O)C(C)(C)C)n1cncn1	aSyn 5UTR inh 89
O=C(NCCc1ccccc1)c1ccc2nccnc2c1	aSyn 5UTR inh 63
Cc1cc(NCc2ccccn2)n2ncc(-c3ccc(Cl)cc3)c2n1	none
CN(C)S(=O)(=O)c1ccc(C(=O)Nc2nnc(-c3cccs3)o2)cc1	none
CC(C)c1ccc2[nH]c(O)c(N=NC(=O)c3cccc(S(=O)(=O)Nc4ccc(Cl)cc4)c3)c2c1	aSyn 5UTR inh 79
Cc1ccc2nc(Nc3ccc(F)cc3)c3nncn3c2c1	IMP-1 inh 7.6
Cc1ccccc1C(=O)Nc1nnc(S(=O)(=O)N(C)Cc2ccco2)s1	VIM-2 inhibitor 9.8
COc1cccc(-c2cc(C(=O)NCC3CCCO3)c3cc(C)cc(C)c3n2)c1 (stereo unspecified)	none
CCOc1ccccc1C(=O)Nc1ccsc1C(=O)OC	aSyn 5UTR inh 65 (no result: Mdm2-MdmX inh, Jurkat NFkB inh, 697 NFkB inh)

Compound activity: PubChem BioAssay, several laboratories
